In article PMC11867109 (Chemical Science, 2025):
No end group written: not given here.

Key:
human red blood cells = test: Hemolysis assay; assay type: cell-based; details: hRBC, at 64 μg mL^−1 peptide; mean ± SD
Procedure, shortened: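 Human red blood cells exposed to two-fold serial dilutions of test peptide, with 4096 µg mL⁻¹ as the assay's upper concentration limit. HC10 is interpolated continuously from the dilution series. Values are means of three independent experiments, each with at least two technical duplicates, with standard deviation.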

[1] = Helicity and helical rigidity by circular dichroism; assay type: physicochemical; details: ratio between molar ellipticity in 15% TFE and in 100% TFE

Which hemolysis (human red blood cells) does the source give for GLFDIIKKIAESF-NH2 [Aurein 1.2] here?
The hemolysis was 37.2 ± 1.8%.

What about the “Helical rigidity % ± SD” value [1] of the same substance?
The value was 102 ± 2%.
